Bioassay records deposited in PubChem by Sanford-Burnham Center for Chemical Genomics.
In the library only some 0.79% were active in any assay of this set; here they are far more common.
bIAP act: intestinal alkaline phosphatase (bovine) activation | activation factor at 20 µM | hit rate 0.17% among 200,000 | purified bovine IAP, CDP-star luminescence, 30 min; active compounds read high; fold of DMSO-control signal, blank-subtracted;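 active = activation factor of 2 or more at 20 µM, a signal rise over negative controls twice the positive control's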
bIAP inhibitor: blocks bovine intestinal alkaline phosphatase activity. purified bovine IAP, CDP-star luminescence, 30 min. inhibition, % at 20 µM. 190,000 tested, under 10 active;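 active = over 50% inhibition of intestinal alkaline phosphatase at 20 µM in the single-dose screen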
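Assay system: bovine IAP enzyme; medium: DEA buffer 100 mM, pH 9.8, with MgCl2 1.0 mM, ZnCl2 0.02 mM; doses: 20 µM single dose; incubation: enzyme reaction for 30 min at room temperature; detection: CDP-star luminescence signal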
hIAP block: blocks human intestinal alkaline phosphatase | P09923 | purified IAP, CDP-Star luminescence, 30 min | inhibition, % at 10 µM | hit rate 0.12% among 330,000 | AID 2544;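 active = inhibition reaching a set limit with compound at 10 µM in the primary screen, cut at about 35% in these data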;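 also: plate controls were DMSO wells with enzyme for no effect and no-enzyme buffer wells for full effect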
Target sequence (P09923 whole entry, looked up): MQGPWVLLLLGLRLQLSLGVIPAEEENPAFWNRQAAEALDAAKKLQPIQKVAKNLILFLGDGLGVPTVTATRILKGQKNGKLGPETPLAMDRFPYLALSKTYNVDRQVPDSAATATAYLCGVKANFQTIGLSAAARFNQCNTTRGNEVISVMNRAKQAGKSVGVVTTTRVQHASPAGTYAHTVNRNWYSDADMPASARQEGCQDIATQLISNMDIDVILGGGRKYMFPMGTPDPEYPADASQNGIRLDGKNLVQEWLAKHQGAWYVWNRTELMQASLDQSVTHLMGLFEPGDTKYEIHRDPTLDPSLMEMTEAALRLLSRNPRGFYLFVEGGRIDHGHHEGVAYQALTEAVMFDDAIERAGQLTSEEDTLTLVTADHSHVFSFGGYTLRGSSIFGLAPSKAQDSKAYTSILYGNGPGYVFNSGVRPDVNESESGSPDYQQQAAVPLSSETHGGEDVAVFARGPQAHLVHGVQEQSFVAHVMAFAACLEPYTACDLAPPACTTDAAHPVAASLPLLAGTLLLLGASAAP
mIAP inh: blocks mouse intestinal alkaline phosphatase; purified mouse IAP, CDP-Star luminescence, 30 min; hit rate 0.2% among 330,000; inhibition, % at 10 µM; AID 2806;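 active = inhibition of at least 40% at 10 µM in the primary screen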;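 also: plate controls were DMSO with enzyme for no effect and no enzyme wells for full effect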
mIAP activ: mouse IAP activation | muIAP, CDP-Star luminescence, 30 min; active compounds read high; 1 = vehicle-only enzyme signal, 0 = enzyme-free wells | activation factor at 10 µM | hit rate 0.24% among 330,000;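 active = activation factor of at least 2 at 20 µM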
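Assay system: mouse IAP enzyme / Compound: DMSO-dissolved test compounds / Timing: 30 min, room temperature / Measured by: luminescence from enzymatic CDP-Star hydrolysis / Control set: DMSO-only wells, enzyme-free buffer wells as negative control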
hIAP activ: increases human intestinal alkaline phosphatase activity. P09923. hit rate 0.16% among 330,000. purified human IAP, CDP-Star luminescence, 30 min; active compounds read high; 1 = vehicle-only enzyme, 0 = enzyme-free background. activation factor at 10 µM. AID 2524;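 active = activation factor of the enzyme at least 2-fold when tested at 20 µM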
hIAP act conf: human IAP activation confirmation; hit rate 10% among 880; purified IAP, CDP-Star luminescence, 30 min; active compounds read low; activation (%Activity, negative = activation), % at 8.3 µM; shares compounds with hIAP activ;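 active = at least twofold enzyme activation in any of six single-dose repeats, which the averaged readout prints as negative percent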
The depositor's hits bear a star; i = inactive; nt = no result given.

SMILES	bIAP act	bIAP inhibitor	hIAP block	mIAP inh	mIAP activ	hIAP activ	hIAP act conf
C=CCN1C=CC(=CC=C(C#N)C#N)C=C1	nt	nt	35.2*	30.8	0.692	0.648	-3.6
COCC(=O)N1CCC(Oc2ccc(C(=O)NCc3cc(C)no3)cc2)CC1	nt	nt	36.0*	-6.0	1.06	0.64	-4.0
Cc1cc(C)n2nc(CC(=O)NNC(=O)COc3cccc(C)c3C)nc2n1	nt	nt	-105.6	9.5	0.905	2.06*	-25.9
CC(=O)Nc1ccc(NC(=O)CS(=O)(=O)c2cn(CC(=O)N3CCC(C)CC3)c3ccccc23)cc1	nt	nt	-30.7	-2.8	1.03	1.31	nt
Cc1ccccc1-c1cc2nc(C)c(Cl)c(=O)n2[nH]1	nt	nt	-2.5	6.0	0.94	1.02	nt
CSCCC(NS(=O)(=O)c1ccccc1F)C(=O)NNC(=O)c1csc(N2CCOCC2)n1 (stereo unspecified)	nt	nt	-164.5	29.4	0.706	2.65*	72.3
COc1ccc(CNc2ncnc3c2[nH]c2cc(OC)c(OC)cc23)cc1	nt	nt	-5.7	-84.9	1.85	1.06	nt
CC(Cc1cccs1)NC(=O)Nc1ccc(F)cc1 (stereo unspecified)	1	3.2	0.6	-16.9	1.17	0.994	nt
CCc1csc(CNC(=O)C2CCC(=O)N(Cc3cccc(F)c3)C2)n1 (stereo unspecified)	nt	nt	12.9	-6.2	1.06	0.871	nt
CN(C)NC(=S)NC1CC2CCC1C2 (stereo unspecified)	nt	nt	-12.2	-6.4	1.06	1.12	nt
Cc1nn(C(=O)CCC(=O)NCCc2ccccc2)c2ccccc12	nt	nt	13.1	4.5	0.955	0.869	nt
CCCCCC(=O)Nc1ccc(Cl)cn1	1	-2.1	69.7*	-20.8	1.21	0.303	-32.5
Cc1[nH]n(-c2nc(-c3ccccc3F)cc(=O)[nH]2)c(=O)c1CCO	0.7	32.1	71.7*	12.0	0.88	0.283	-39.7*
COc1ccc(C)cc1S(=O)(=O)Nc1ccc2c(c1)OCO2	1.1	-14.6	6.6	7.7	0.923	0.934	nt
CN(CCCC(=O)O)c1ccc(N=Nc2ccc([N+](=O)[O-])cc2)cc1	nt	nt	47.3*	37.8	0.622	0.527	23.7
Cc1cc(C)n(C(=O)CN2C(=O)CCC2=O)n1	0.9	13.8	-6.8	-4.1	1.04	1.07	nt
O=C(NCc1cccnc1)c1cc2ccccc2oc1=O	1	1.2	-0.2	-5.6	1.06	1	nt
Cc1ccc(NC(=S)NNC(=O)c2nnn(-c3ccccc3)c2C)cc1	1	4.6	-117.8	10.6	0.894	2.18*	24.2
COC(=O)Cc1c(C)c2ccc(O)c(CNCc3ccc(OC)c(OC)c3)c2oc1=O	nt	nt	8.3	-4.9	1.05	0.917	nt
COc1cc(/C=C/C(=O)c2ccc(C)c([N+](=O)[O-])c2)cc(OC)c1O	0.9	14.1	46.6*	38.5	0.615	0.534	18.3
Cc1cc(C)cc(NC(=S)N2CCCC2)c1	nt	nt	35.6*	-0.2	1	0.644	-26.7
CCN1/C(=C/c2ccc3cc(C)ccc3[n+]2CC)Sc2ccccc21	1.2	-23.1	36.9*	34.4	0.656	0.631	9.1
C=CCn1c(SCC(=O)NCC)nc2sc3c(c2c1=O)CCC3	nt	nt	15.5	2.7	0.973	0.845	nt
CC(C)CCNC(=O)C1CCN(C(=O)N(C)C)CC1	0.9	11.0	46.6*	-4.9	1.05	0.534	88.2
COCCn1cnnc1SCC(=O)Nc1sc2c(c1C#N)CCC2	nt	nt	-10.1	3.9	0.961	1.1	nt
SMILES	bIAP act	bIAP inhibitor	hIAP block	mIAP inh	mIAP activ	hIAP activ	hIAP act conf
CN(C)c1ccc(N=Cc2ccco2)cc1	0.8	21.2	10.3	14.0	0.86	0.897	nt
Cc1ccc(-n2nc3c(c2NC(=O)c2cccs2)CS(=O)(=O)C3)c(C)c1	nt	nt	-32.8	3.3	0.967	1.33	nt
O=C(Nc1ccc(F)cc1)NC1(C(=O)NCc2ccco2)CCCCC1	0.9	7.1	-14.1	-18.7	1.19	1.14	nt
N#Cc1cc(Oc2ccccc2)c(-n2nnc3ccccc32)cc1C#N	0.9	12.7	35.2*	7.6	0.924	0.648	40.7
CCOc1ccccc1NC(=O)COC(=O)c1ccc2ccccc2n1	nt	nt	-4.7	0.3	0.997	1.05	nt
Cc1cccc(NC(=S)NCC(c2ccccc2)N(C)C)c1 (stereo unspecified)	0.8	16.8	-3.3	-8.7	1.09	1.03	nt
COc1cc(/C=C2/C(=O)NN(c3cccc(Cl)c3)C2=O)cc(OC)c1O	nt	nt	49.9*	23.2	0.768	0.501	9.1
Cc1cc(C)n(CCN(C)C(=O)C2CCC(=O)N(CCN3CCOCC3)C2)n1 (stereo unspecified)	nt	nt	-0.1	6.5	0.935	1	nt
Cc1cccc(C(=O)c2cn[nH]c2-c2ccc(C)cc2O)c1	nt	nt	-7.2	-7.9	1.08	1.07	nt
COc1ccc(NC(=O)CN(C)CC(=O)NCCc2ccc(F)cc2)cc1	nt	nt	-7.5	9.2	0.908	1.07	nt
CC(=O)c1cccc(NC(=O)C2CCCN(S(=O)(=O)c3ccc(F)cc3)C2)c1 (stereo unspecified)	0.9	13.0	-14.2	-3.0	1.03	1.14	nt
Cc1c(C(=O)N/N=C/c2c(O)ccc3ccccc23)nnn1-c1nonc1N	nt	nt	-104.7	21.3	0.787	2.05*	-86.1*
CC(=O)c1c[nH]c(C(=O)NC2CCCCCC2)c1	nt	nt	14.8	7.5	0.925	0.852	nt
C=CCN1C(=O)/C(=C/C=C2/N(CC)c3ccc(S(=O)(=O)N(C)C)cc3N2CC)SC1=S	0.9	13.8	35.9*	26.8	0.732	0.641	0.3
O=C(NC(=S)Nc1ccccc1N1CCCC1)c1ccccc1Br	nt	nt	-13.1	33.5	0.665	1.13	nt
C=CCN1C(=O)C2(NNc3ccccc3O2)c2ccccc21 (stereo unspecified)	3.9*	-286.0	i	-6.0	1.06	6.66*	-92.8*
O=C(/C=C/c1ccc(O)cc1)c1ccc(NC2=C(N3CCCCC3)C(=O)c3ccccc3C2=O)cc1	0.6	35.1	35.3*	29.1	0.709	0.647	0.0
O=C1/C(=C\c2ccc(O)c(O)c2)SC(=S)N1Cc1ccccc1	nt	nt	54.6*	33.0	0.67	0.454	-89.5
COc1cccc(N2CC(O)=C(c3nc4ccccc4c(=O)[nH]3)C2=N)c1	1	0.8	-111.7	8.9	0.911	2.12*	-54.8
Cc1cccc(SCc2noc(C(=O)NCC3CCCO3)c2C(=O)O)c1 (stereo unspecified)	1	-2.2	35.1*	4.3	0.957	0.649	-212.7*
CC(=O)N[C@@H](C)C(=O)N1CCN(S(=O)(=O)c2ccc(Cl)cc2)CC1	1	-3.7	-177.4	4.8	0.952	2.77*	-37.9
CC(=O)CSc1nc2ccccc2s1	1	2.7	0.2	0.3	0.997	0.998	nt
Cc1cccc(NC(=O)C2CC(=O)n3cnnc3S2)c1 (stereo unspecified)	1	-0.9	-114.2	8.8	0.912	2.14*	-12.3
COc1ccc(CN(C)C(=O)/C=C/c2ccc(S(=O)(=O)N3CCCCCC3)cc2)cc1	nt	nt	0.1	-3.1	1.03	0.999	nt
